The test system of assay [1] is Escherichia coli. Briefly: Antibacterial activity against Escherichia coli ECM116 mar1642 overexpressing […] pump after 18 hrs by twofold serial dilution method relative to berberine. Format: functional. The essentials: (§1)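 Broth microdilution with an inoculum of 10^5 cells/mL and serial 2-fold compound dilutions, run in triplicate. Plates were incubated 18 h at 37 °C and growth was read as absorbance at 600 nm. MIC was the lowest concentration giving complete growth inhibition.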

Assay [2] has as its system Staphylococcus aureus. The experiment in a line: Antibacterial activity against Staphylococcus aureus K2378 overexpressing NorA efflux pump after 18 hrs by twofold serial dilution method. Format: functional. The conditions noted are these: K2378, 18 h. The essentials: (§2)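 Broth microdilution with serial 2-fold dilutions of compound, cells inoculated at 10^5 per mL, in triplicate. MIC is the lowest concentration giving complete growth inhibition over 18 h at 37 °C. Growth is read as absorbance at 600 nm.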

The test system of assay [3] is Staphylococcus aureus. The experiment in a line: Antibacterial activity against Staphylococcus aureus K1758 NorA efflux pump-deficient mutant after 18 hrs by twofold serial dilution method relative to berberine. Format: functional.
Assay [4] concerns Staphylococcus aureus. Briefly: Antibacterial activity against wild type Staphylococcus aureus 8325-4 after 18 hrs by twofold serial dilution method relative to berberine. Format: functional. An outline of the steps: as §1
Assay [5] relates to Nucleic Acid. Briefly: Binding affinity to D2 duplex DNA by electrospray ionization mass spectrometry. Format: nucleic-acid assay. An outline of the steps:
(§3)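 Duplex D1, D2 or forked F10 was annealed from complementary strands in 0.1 M ammonium acetate. ESI-MS used a 100 V cone voltage; thirty acquisitions were combined, baseline-subtracted and smoothed.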

The test system of assay [6] is Escherichia coli. The experiment in a line: Antibacterial activity against Escherichia coli ECM116 mar1642 overexpressing […] pump after 18 hrs by twofold serial dilution method. Format: functional. The conditions noted are these: ECM116, 18 h. An outline of the steps:
as §2

The test system of assay [7] is Nucleic Acid. The experiment in a line: Binding affinity to quadruplex Q3 DNA by electrospray ionization mass spectrometry. Format: nucleic-acid assay.
Assay [8] has as its system Staphylococcus aureus. Briefly: Antibacterial activity against Staphylococcus aureus K2378 overexpressing NorA efflux pump after 18 hrs by twofold serial dilution method relative to berberine. Format: functional.
Assay [9] relates to Nucleic Acid. The experiment in a line: Binding affinity to F10 duplex DNA by electrospray ionization mass spectrometry. Format: nucleic-acid assay. An outline of the steps: as §3
For assay [10], the system named is Escherichia coli. The experiment in a line: Antibacterial activity against Escherichia coli BW-25116 TolC-deficient mutant after 18 hrs by twofold serial dilution method. Format: functional. The following applies: BW25116, 18 h. An outline of the steps:
as §2

Assay [11] has as its system Escherichia coli. The experiment in a line: Antibacterial activity against Escherichia coli BW-25116 TolC-deficient mutant after 18 hrs by twofold serial dilution method relative to berberine. Format: functional, BW25116. The essentials:
as §1

Assay [12] concerns Staphylococcus aureus. Briefly: Antibacterial activity against wild type Staphylococcus aureus 8325-4 after 18 hrs by twofold serial dilution method. The following applies: 8325-4, 18 h. Format: functional. The essentials: (§4)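 Broth microdilution: cells at 10^5 mL−1 in broth, serial 2-fold dilutions of compound, triplicate determinations; 18 h at 37 °C; growth followed by absorbance at 600 nm. MIC taken as the lowest concentration giving complete growth inhibition.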

In assay [13] the test system is Nucleic Acid. The experiment in a line: Binding affinity to D1 duplex DNA by electrospray ionization mass spectrometry. Format: nucleic-acid assay. The essentials:
as §3

In assay [14] the test system is Escherichia coli. Briefly: Antibacterial activity against Escherichia coli K-12 after 18 hrs by twofold serial dilution method. The following applies: K-12, 18 h. Format: functional. An outline of the steps:
as §4

Assay [15] relates to Nucleic Acid. Briefly: Binding affinity to quadruplex Q1 DNA by electrospray ionization mass spectrometry. Format: nucleic-acid assay.
Assay [16] has as its system Escherichia coli. Briefly: Antibacterial activity against Escherichia coli ECM1642 after 18 hrs by twofold serial dilution method. Format: functional. The following applies: ECM1642, 18 h. The essentials: as §4
In assay [17] the test system is Staphylococcus aureus. Briefly: Antibacterial activity against Staphylococcus aureus K1758 NorA efflux pump-deficient mutant after 18 hrs by twofold serial dilution method. Format: functional. The conditions noted are these: K1758, 18 h. An outline of the steps: as §2
For assay [18], the system named is Enterococcus faecalis. The experiment in a line: Antibacterial activity against Enterococcus faecalis MMH594 after 18 hrs by twofold serial dilution method. Format: functional. The conditions noted are these: MMH594, 18 h. An outline of the steps:
as §4

The subject of assay [19] is Enterococcus faecalis. Briefly: Antibacterial activity against Enterococcus faecalis OG1RF after 18 hrs by twofold serial dilution method. Format: functional. The essentials: as §4
Assay [20] relates to Enterococcus faecalis. Briefly: Antibacterial activity against Enterococcus faecalis V583 after 18 hrs by twofold serial dilution method. The conditions noted are these: V583, 18 h. Format: functional. The essentials:
as §4

In assay [21] the target is T1, Quinolone resistance protein NorA (Staphylococcus aureus) (UniProt P0A0J7).
T1 sequence (whole entry): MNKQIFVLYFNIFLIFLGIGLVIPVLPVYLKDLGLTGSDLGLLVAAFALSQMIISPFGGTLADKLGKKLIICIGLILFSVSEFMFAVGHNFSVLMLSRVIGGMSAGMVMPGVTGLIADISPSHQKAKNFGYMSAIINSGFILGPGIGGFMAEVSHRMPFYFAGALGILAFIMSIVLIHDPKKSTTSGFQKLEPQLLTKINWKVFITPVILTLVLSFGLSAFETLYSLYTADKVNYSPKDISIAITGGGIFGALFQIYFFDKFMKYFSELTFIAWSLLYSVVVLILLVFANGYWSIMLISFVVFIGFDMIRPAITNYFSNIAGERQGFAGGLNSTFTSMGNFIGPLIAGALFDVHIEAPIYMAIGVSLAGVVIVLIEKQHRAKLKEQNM
Briefly: Inhibition of NorA efflux pump in Staphylococcus aureus K2378 overexpressing NorA efflux pump overexpressing NorA efflux pump assessed as increase in berberine accumulation at 3 uM. An outline of the steps:
(§5)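 Cells are grown at 37 °C to OD600 1.5 and washed twice in PBS. They are energised in PBS with 10 mM dextrose (OD ~0.8) for 1 h at 37 °C with aeration, washed, then diluted to OD ~0.3 in PBS. Compounds are added at 3 μM final. Accumulation is followed by fluorescence at ex/em 355/517 nm, with cell-free background subtracted.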

For assay [22], the target named is T1, Quinolone resistance protein NorA (Staphylococcus aureus). Briefly: Inhibition of NorA efflux pump in Staphylococcus aureus K1758 NorA efflux pump-deficient mutant assessed as potentiation of EtBr uptake at 3 uM. An outline of the steps:
(§6)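 Cells are prepared as for the accumulation assay: grown to OD600 1.5, washed in PBS, energised 1 h at 37 °C in PBS with 10 mM dextrose, then diluted to OD ~0.3 in PBS. The inhibitor (3 μM final) is added before ethidium bromide. Uptake is read by fluorescence at ex/em 530/600 nm, with cell-free background subtracted.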

For assay [23] the target is unchanged. Briefly: Inhibition of NorA efflux pump in Staphylococcus aureus K2378 overexpressing NorA efflux pump assessed as potentiation of EtBr uptake at 3 uM. The essentials:
as §6

Assay [24] has the same target. The experiment in a line: Inhibition of NorA efflux pump in Staphylococcus aureus K1758 NorA efflux pump-deficient mutant assessed as increase in berberine accumulation at 3 uM. The essentials:
as §5

Assay [25] shares this target. Briefly: Inhibition of NorA efflux pump in wild type Staphylococcus aureus 8325-4 assessed as increase in berberine accumulation at 3 uM. An outline of the steps: as §5
The target is the same in assay [26]. Briefly: Inhibition of NorA efflux pump in wild type Staphylococcus aureus 8325-4 assessed as potentiation of EtBr uptake at 3 uM. The essentials: as §6
Assay [27] shares this target. The experiment in a line: Inhibition of NorA efflux pump in Staphylococcus aureus K2378 overexpressing NorA efflux pump assessed as inhibition of EtBr efflux at 3 uM. An outline of the steps:
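K2378 cells are grown at 37 °C to OD ~0.9, washed in PBS and loaded with 3 μM ethidium bromide plus 30 μg/mL reserpine for 20 min at 37 °C. After ice-cold washes, they are added at OD 0.3 to ice-cold PBS with 10 mM dextrose containing inhibitor at 3 μM final. The no-efflux control is PBS without dextrose plus reserpine. Efflux is read at ex/em 530/600 nm.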

The structures appear in SMILES notation. The source made the active and inactive calls. No cut-off for these calls is given here. Some results are limits rather than exact numbers.

By MIC is commonly meant the lowest concentration found to suppress growth. Low values mean a more susceptible organism, high ones a less susceptible organism. Take `COc1ccc2c(OCc3ccc4ccccc4c3)c3[n+](cc2c1OC)CCc1cc2c(cc1-3)OCO2.[Br-]`: the “fold change (FC)” value with Escherichia coli [1] was 15; with Staphylococcus aureus [3] it was 7; in the assay with Staphylococcus aureus [4], 30; in the assay with Staphylococcus aureus [8], above 30; with Escherichia coli [11] it was 30. Besides, the MIC against Staphylococcus aureus [2] was 21.9 µM; in the assay with Escherichia coli [6], 21.9 µM; against Escherichia coli [10] it was 10.9 µM; with Staphylococcus aureus [12], 10.9 µM; against Escherichia coli [14] it was above 175 µM; against Escherichia coli [16] it was above 175 µM. The MIC with Staphylococcus aureus [17] is 5.5 µM. The Activity stood at 20% with Nucleic Acid [5]; 67% with Nucleic Acid [7]; 15% with Nucleic Acid [9]; 30% in the assay with Nucleic Acid [13]; 100% with Nucleic Acid [15].
Take `COc1ccc2cc3[n+](cc2c1OC)CCc1cc2c(cc1-3)OCO2` [BERBERINE CHLORIDE]: the MIC against Staphylococcus aureus [2] is above 650 µM; against Escherichia coli [6], 325 µM; against Escherichia coli [10], 325 µM; with Enterococcus faecalis [18], above 650 µM; against Enterococcus faecalis [19], 650 µM; with Staphylococcus aureus [12], 325 µM. The minimum inhibitory concentration (MIC) is above 650 µM in the assay with Enterococcus faecalis [20], above 2600 µM in the assay on Escherichia coli [14], above 2600 µM against Escherichia coli [16] and 40 µM in the assay on Staphylococcus aureus [17].
Turning to `COc1ccc2c(OCc3ccccn3)c3[n+](cc2c1OC)CCc1cc2c(cc1-3)OCO2.[Br-]`, the “fold change (FC)” value in the assay on Escherichia coli [1] is on record as 2; with Staphylococcus aureus [3], below 5; with Staphylococcus aureus [4], below 2; in the assay with Staphylococcus aureus [8] it was above 3; in the assay on Escherichia coli [11], 2. Moreover, the MIC against Staphylococcus aureus [2] is above 191 µM; in the assay on Escherichia coli [6] it was 191 µM; against Escherichia coli [10] it was 191 µM; in the assay with Staphylococcus aureus [12], above 191 µM; against Escherichia coli [14] it was above 191 µM; in the assay with Escherichia coli [16] it was above 191 µM. Moreover, the MIC in the assay on Staphylococcus aureus [17] worked out at 191 µM.
For the molecule `COc1ccc2c(OCc3ccccc3)c3[n+](cc2c1OC)CCc1cc2c(cc1-3)OCO2.[Br-]`, the “fold change (FC)” value with Escherichia coli [1] came out at 14; in the assay on Staphylococcus aureus [3], 3; in the assay with Staphylococcus aureus [4], 14; in the assay on Staphylococcus aureus [8] it was 7; in the assay with Escherichia coli [11] it was 27. Also, the MIC against Staphylococcus aureus [2] is 95.8 µM; in the assay with Escherichia coli [6] it was 24 µM; with Escherichia coli [10] it was 12 µM; against Staphylococcus aureus [12] it was 24 µM; against Escherichia coli [14], above 192 µM; in the assay with Escherichia coli [16], above 192 µM. The same molecule showed an MIC against Staphylococcus aureus [17] of 12 µM.
For the molecule `COc1ccc2c(Cc3ccccc3-c3cc4cc([N+](=O)[O-])ccc4[nH]3)c3[n+](cc2c1OC)CCc1cc2c(cc1-3)OCO2`, the outcome in assay [21], in assay [22], in assay [23], in assay [24], in assay [25] and in assay [26] was Active. Also, the outcome in assay [27] was Active. Moreover, the MIC was 3.1 µM with Staphylococcus aureus [2]; above 150 µM in the assay on Escherichia coli [6]; above 150 µM with Escherichia coli [10]; 6.3 µM with Enterococcus faecalis [18]; 6.3 µM with Enterococcus faecalis [19]; 3.1 µM with Staphylococcus aureus [12]. Also, the MIC is 6.3 µM in the assay with Enterococcus faecalis [20], above 150 µM against Escherichia coli [14], above 150 µM with Escherichia coli [16] and 3.1 µM against Staphylococcus aureus [17].
Turning to `COc1ccc2c(OCc3ccc(C#N)cc3)c3[n+](cc2c1OC)CCc1cc2c(cc1-3)OCO2.[Br-]`, the “fold change (FC)” value with Escherichia coli [1] is 7; in the assay with Staphylococcus aureus [3], below 2; in the assay with Staphylococcus aureus [4], 2; in the assay with Staphylococcus aureus [8], 4; in the assay with Escherichia coli [11] it was 4. For the same molecule, the MIC against Staphylococcus aureus [2] was above 183 µM; in the assay with Escherichia coli [6], 45.7 µM; with Escherichia coli [10] it was 91.4 µM; with Staphylococcus aureus [12] it was 183 µM; against Escherichia coli [14], above 183 µM; against Escherichia coli [16], above 183 µM. For the same molecule, in the assay with Staphylococcus aureus [17], the lowest concentration to inhibit growth (MIC) was 91.4 µM.

Source of the values: ChEMBL document CHEMBL1158423, “Antibacterial activity of berberine-NorA pump inhibitor hybrids with a methylene ether linking group” (2009).
